According to ChEMBL document CHEMBL4002557, “Phenanthrenes from Juncus inflexus with Antimicrobial Activity against Methicillin-Resistant Staphylococcus aureus” (2016):
Values after ≈ are worked out from the molar mass of the structure shown. Active and inactive are the calls of the source. The calls are words filed in the database; no cut-off is given here.

How the values were obtained:
Type in all cases: functional
Staphylococcus aureus [1] = assay: Antibacterial activity against methicillin-resistant Staphylococcus aureus ATCC 43300 at 10 mg/ml after 24 hrs by disk diffusion method; conditions: for zone of inhibition at 10000 µg/mL: ATCC 43300, 24 h, read-out: DIZ
Procedure, shortened: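 Disk diffusion. Pure compounds were diluted to 10 mg/mL in DMSO, and 50 μL was loaded onto 6 mm sterile paper disks. Disks were placed on agar seeded with bacterial suspension (0.5 McFarland, (1−2) × 10^8 CFU/mL), with solvent as negative control. Incubation was 37 °C, 24 h, aerobic. Inhibition-zone diameter was measured including the disk. Done in triplicate.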

Staphylococcus aureus [2] = assay: Antibacterial activity against methicillin-resistant Staphylococcus aureus ATCC 43300 after 24 hrs by microdilution method; conditions: ATCC 43300, 24 h
Procedure, shortened: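 Broth microdilution in 96-well plates. DMSO stocks (50 mg/mL) were serially diluted in Mueller-Hinton broth to final 2.5 mg/mL–4.9 μg/mL. Inoculum was 0.5 McFarland, (1−2) × 10^8 CFU/mL. Controls were sterility, DMSO/inoculum negative and vancomycin positive. Incubation was 37 °C, 24 h, aerobic. MIC was the lowest concentration with no visible growth. Run twice in triplicate.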

Staphylococcus aureus [3] = assay: Ratio of MIC for methicillin-sensitive Staphylococcus aureus in dark to MIC for methicillin-sensitive Staphylococcus aureus in presence of UVA irradiation
Staphylococcus aureus [4] = assay: Antibacterial activity against methicillin-resistant Staphylococcus aureus ATCC 43300 at 5 ug/disk after 24 hrs by disk diffusion method; conditions: ATCC 43300, 24 h, read-out: DIZ

COc1cc(-c2cc(=O)c3c(O)cc(O)cc3o2)ccc1O was tested, and the “diameter of the inhibition zone (DIZ)” value (Staphylococcus aureus [1]) was “inactive”.

For C=Cc1cc2c(cc1C)CCc1c-2ccc(O)c1C, the “diameter of the inhibition zone (DIZ)” value (Staphylococcus aureus [1]) was “inactive”.

Work on C=Cc1c(C)c(O)cc2c1ccc1c(C)c(O)ccc12 yielded an MIC (Staphylococcus aureus [2]) of 25 µg/mL (≈ 94.6 µM) and a zone of inhibition at 10000 µg/mL (Staphylococcus aureus [1]) of 10 mm.

With C=C[C@@]1(C)C(=O)C2=C(C[C@H]1O)c1ccc(O)c(C)c1CC2 the “diameter of the inhibition zone (DIZ)” value (Staphylococcus aureus [1]) was “inactive”.

C=Cc1c(C)c(O)cc2c1-c1ccc(O)c(C)c1CC2 showed an MIC (Staphylococcus aureus [2]) of 25 µg/mL (≈ 93.9 µM), a Ratio (Staphylococcus aureus [3]) of 2 and a zone of inhibition at 10000 µg/mL (Staphylococcus aureus [1]) of 12 mm.

With C=Cc1cc2c(ccc3c(C)c(O)ccc32)cc1C the “diameter of the inhibition zone (DIZ)” value (Staphylococcus aureus [1]) was “inactive”.

With C=Cc1c(C)c(O)cc2c1CCc1c-2ccc(O)c1C the “diameter of the inhibition zone (DIZ)” value (Staphylococcus aureus [1]) was “inactive”.

With COC(C)c1cc(O)c(C)c2c1-c1ccc(O)c(C)c1CC2 (racemic) the “diameter of the inhibition zone (DIZ)” value (Staphylococcus aureus [1]) was “inactive”.

Compound CN[C@H](CC(C)C)C(=O)N[C@H]1C(=O)N[C@@H](CC(N)=O)C(=O)N[C@H]2C(=O)N[C@H]3C(=O)N[C@H](C(=O)N[C@H](C(=O)O)c4cc(O)cc(O)c4-c4cc3ccc4O)[C@H](O)c3ccc(c(Cl)c3)Oc3cc2cc(c3O[C@@H]2O[C@H](CO)[C@@H](O)[C@H](O)[C@H]2O[C@H]2C[C@](C)(N)[C@H](O)[C@H](C)O2)Oc2ccc(cc2Cl)[C@H]1O [VANCOMYCIN] has a zone of inhibition at 5 µg/disc (Staphylococcus aureus [4]) of 15.5 mm.

For Cc1cc2ccc3c(C)c(O)ccc3c2cc1[C@@H]1CC=Cc2c3c(c(C)c(O)c21)CCc1c-3ccc(O)c1C, the “diameter of the inhibition zone (DIZ)” value (Staphylococcus aureus [1]) was “inactive”.

For C=CC1=C(C)C(=O)C=C2c3ccc(O)c(C)c3CC[C@]21O, the MIC (Staphylococcus aureus [2]) was 12.5 µg/mL (≈ 44.3 µM) and the zone of inhibition at 10000 µg/mL (Staphylococcus aureus [1]) was 12 mm.

For C=Cc1c(C)c(O)cc2ccc3c(C)c(O)ccc3c12, the “diameter of the inhibition zone (DIZ)” value (Staphylococcus aureus [1]) was “inactive”.

Compound C=Cc1cc(O)cc2c1-c1ccc(O)c(C)c1CC2 [EFFUSOL] has a Ratio (Staphylococcus aureus [3]) of 16.

C=Cc1c(C)c(O)cc2c1-c1ccc(OC)c(CO)c1CC2 gave an MIC (Staphylococcus aureus [2]) of 100 µg/mL (≈ 337 µM) and a zone of inhibition at 10000 µg/mL (Staphylococcus aureus [1]) of 7 mm.
